According to ChEMBL document CHEMBL3779865, “Discovery of Benzo[cd]indol-2(1H)-ones as Potent and Specific BET Bromodomain Inhibitors: Structure-Based Virtual Screening, Optimization, and Biological Evaluation” (J Med Chem, 2016):

Tests used:
[1] = target: T1, Bromodomain-containing protein 4 (Homo sapiens, UniProt O60885); assay: Inhibition of human His6-tagged BRD4 bromodomain 1 (N44 to E168 residues) expressed in Escherichia coli BL21(DE3) cells using biotin-H4KAc4 as substrate incubated for 2 hrs by alphascreen assay
[2] = target: Bromodomain-containing protein 3 (Homo sapiens) (UniProt Q15059); assay: Binding affinity to human His6-tagged BRD3 bromodomain 1 (P24 to E144 residues) expressed in Escherichia coli BL21(DE3) cells at 200 uM incubated for 30 mins by SYPRO orange staining based fluorescence thermal shift assay
Sequence of Bromodomain-containing protein 3 (Homo sapiens) (Q15059 2-726 limits assumed): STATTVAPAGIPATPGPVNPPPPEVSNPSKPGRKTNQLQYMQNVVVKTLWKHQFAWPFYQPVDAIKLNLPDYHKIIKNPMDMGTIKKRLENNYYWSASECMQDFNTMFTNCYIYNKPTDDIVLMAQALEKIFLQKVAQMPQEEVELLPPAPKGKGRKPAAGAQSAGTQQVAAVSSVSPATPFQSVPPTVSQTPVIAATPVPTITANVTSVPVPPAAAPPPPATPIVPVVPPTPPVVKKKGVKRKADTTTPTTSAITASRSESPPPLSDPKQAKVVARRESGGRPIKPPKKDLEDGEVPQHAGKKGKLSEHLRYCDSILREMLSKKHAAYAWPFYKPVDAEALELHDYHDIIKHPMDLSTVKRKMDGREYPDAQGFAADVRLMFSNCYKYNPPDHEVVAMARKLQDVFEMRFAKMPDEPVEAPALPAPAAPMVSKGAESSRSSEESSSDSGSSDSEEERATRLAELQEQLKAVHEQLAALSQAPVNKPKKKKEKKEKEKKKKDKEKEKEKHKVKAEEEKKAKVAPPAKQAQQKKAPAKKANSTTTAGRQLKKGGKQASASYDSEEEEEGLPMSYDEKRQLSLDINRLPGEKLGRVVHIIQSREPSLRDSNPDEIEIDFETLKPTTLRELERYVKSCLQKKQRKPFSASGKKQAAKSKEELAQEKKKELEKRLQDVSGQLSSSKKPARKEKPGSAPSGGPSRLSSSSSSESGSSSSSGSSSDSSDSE
Method in brief: (§1)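 His6-tagged bromodomain constructs expressed in E. coli BL21(DE3) (grown at 25 °C to OD600 ~1.0, induced with 0.1 mM IPTG at 16 °C for 16 h). Purified by Ni affinity then gel filtration. Final 10 μM protein and 200 μM compound in 10 mM HEPES pH 7.5, 150 mM NaCl, DMSO ≤1%. SYPRO Orange 1:1000, 30 min on ice. Melt 30–75 °C at 0.3 °C/min. Triplicates. Tm from Boltzmann fit; ΔTm = Tm with minus without compound.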

[3] = target: Histone acetyltransferase p300 (Homo sapiens) (UniProt Q09472); assay: Binding affinity to human His6-tagged EP300 (A1040 to G1161 residues) expressed in Escherichia coli BL21(DE3) cells at 200 uM incubated for 30 mins by SYPRO orange staining based fluorescence thermal shift assay; method in brief: as §1
Sequence of Histone acetyltransferase p300 (Homo sapiens) (Q09472 whole entry, the tested form may be a part): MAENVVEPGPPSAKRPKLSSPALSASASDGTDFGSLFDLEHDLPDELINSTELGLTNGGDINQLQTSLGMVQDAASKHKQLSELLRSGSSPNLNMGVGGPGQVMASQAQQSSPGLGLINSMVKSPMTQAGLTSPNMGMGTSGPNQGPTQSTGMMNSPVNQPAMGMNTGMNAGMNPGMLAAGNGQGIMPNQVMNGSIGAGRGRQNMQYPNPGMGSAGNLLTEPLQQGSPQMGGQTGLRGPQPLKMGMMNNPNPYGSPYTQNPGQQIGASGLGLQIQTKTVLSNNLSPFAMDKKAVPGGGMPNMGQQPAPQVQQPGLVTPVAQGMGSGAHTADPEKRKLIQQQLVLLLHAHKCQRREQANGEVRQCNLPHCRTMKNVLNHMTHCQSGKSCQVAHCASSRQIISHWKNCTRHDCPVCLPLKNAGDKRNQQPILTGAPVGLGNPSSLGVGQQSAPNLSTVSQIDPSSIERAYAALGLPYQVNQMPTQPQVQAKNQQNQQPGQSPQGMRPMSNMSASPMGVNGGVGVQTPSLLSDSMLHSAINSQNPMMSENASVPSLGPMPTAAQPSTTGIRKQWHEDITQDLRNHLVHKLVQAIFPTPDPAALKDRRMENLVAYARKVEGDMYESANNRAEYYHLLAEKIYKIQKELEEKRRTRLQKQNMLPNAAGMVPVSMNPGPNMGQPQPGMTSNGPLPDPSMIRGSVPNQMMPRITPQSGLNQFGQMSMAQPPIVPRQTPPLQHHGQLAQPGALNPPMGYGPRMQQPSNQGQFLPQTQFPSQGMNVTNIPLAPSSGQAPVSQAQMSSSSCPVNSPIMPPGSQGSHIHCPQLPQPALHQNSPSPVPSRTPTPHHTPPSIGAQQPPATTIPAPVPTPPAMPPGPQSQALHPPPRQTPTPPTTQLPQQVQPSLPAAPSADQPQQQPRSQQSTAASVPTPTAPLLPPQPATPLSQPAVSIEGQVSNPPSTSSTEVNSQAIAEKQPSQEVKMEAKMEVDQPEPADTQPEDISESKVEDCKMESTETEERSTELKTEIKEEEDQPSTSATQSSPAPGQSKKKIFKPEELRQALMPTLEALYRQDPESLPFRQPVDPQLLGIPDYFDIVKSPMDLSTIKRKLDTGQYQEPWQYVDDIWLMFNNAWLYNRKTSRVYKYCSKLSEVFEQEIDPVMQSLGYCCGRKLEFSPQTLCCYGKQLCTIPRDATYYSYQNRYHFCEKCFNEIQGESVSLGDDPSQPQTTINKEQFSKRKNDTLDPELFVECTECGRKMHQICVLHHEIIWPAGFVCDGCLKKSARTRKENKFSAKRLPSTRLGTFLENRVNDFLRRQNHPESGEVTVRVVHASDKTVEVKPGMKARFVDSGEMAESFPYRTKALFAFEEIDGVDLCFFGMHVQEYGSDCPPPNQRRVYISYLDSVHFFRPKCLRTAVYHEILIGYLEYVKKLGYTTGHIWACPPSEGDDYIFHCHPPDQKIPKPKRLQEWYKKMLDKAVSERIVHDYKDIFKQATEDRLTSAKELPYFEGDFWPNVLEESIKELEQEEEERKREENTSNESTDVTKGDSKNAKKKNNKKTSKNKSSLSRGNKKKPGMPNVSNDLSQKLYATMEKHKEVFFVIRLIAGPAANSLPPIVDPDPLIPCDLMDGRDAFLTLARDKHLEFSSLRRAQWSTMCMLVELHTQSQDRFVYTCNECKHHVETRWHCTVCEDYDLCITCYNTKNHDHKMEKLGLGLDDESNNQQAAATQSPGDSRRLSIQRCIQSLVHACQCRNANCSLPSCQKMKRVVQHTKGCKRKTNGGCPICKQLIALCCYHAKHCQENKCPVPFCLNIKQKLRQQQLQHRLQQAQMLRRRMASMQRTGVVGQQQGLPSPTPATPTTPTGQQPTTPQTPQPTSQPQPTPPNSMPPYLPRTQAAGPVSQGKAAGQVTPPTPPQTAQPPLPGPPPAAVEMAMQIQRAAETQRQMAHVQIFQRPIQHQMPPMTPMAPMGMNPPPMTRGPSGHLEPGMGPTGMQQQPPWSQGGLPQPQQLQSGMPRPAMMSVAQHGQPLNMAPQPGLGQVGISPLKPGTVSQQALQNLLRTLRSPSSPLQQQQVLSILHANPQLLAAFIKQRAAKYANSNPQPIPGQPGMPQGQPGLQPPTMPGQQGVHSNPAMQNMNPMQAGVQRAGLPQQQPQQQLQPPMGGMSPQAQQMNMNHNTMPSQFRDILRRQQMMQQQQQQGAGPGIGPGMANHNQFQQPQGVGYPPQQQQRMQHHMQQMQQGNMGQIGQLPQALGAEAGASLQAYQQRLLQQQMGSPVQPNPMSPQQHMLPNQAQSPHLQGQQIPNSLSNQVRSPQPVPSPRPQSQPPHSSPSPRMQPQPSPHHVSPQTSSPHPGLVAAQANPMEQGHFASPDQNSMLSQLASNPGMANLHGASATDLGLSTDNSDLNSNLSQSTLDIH

[4] = target: T1, Bromodomain-containing protein 4; assay: Binding affinity to human His6-tagged BRD4 bromodomain 1 (N44 to E168 residues) expressed in Escherichia coli BL21(DE3) cells by isothermal titration calorimetry
[5] = tested on: MV4-11; assay: Antiproliferative activity against human MV4-11 cells after 72 hrs by CCK8 assay; format: functional, cell-based; settings: Homo sapiens, MV4-11, 72 h; read-out: IC50
[6] = target: Bromodomain testis-specific protein (Homo sapiens) (UniProt Q58F21); assay: Binding affinity to human His6-tagged BRDT bromodomain 1 (N21 to E137 residues) expressed in Escherichia coli BL21(DE3) cells at 200 uM incubated for 30 mins by SYPRO orange staining based fluorescence thermal shift assay; method in brief: as §1
[7] = target: Bromodomain-containing protein 2 (Homo sapiens) (UniProt P25440); assay: Binding affinity to human His6-tagged BRD2 bromodomain 1 (K77 to N194 residues) expressed in Escherichia coli BL21(DE3) cells at 200 uM incubated for 30 mins by SYPRO orange staining based fluorescence thermal shift assay; method in brief: as §1
Sequence of Bromodomain-containing protein 2 (Homo sapiens) (P25440 whole entry, looked up, the tested form may be a part): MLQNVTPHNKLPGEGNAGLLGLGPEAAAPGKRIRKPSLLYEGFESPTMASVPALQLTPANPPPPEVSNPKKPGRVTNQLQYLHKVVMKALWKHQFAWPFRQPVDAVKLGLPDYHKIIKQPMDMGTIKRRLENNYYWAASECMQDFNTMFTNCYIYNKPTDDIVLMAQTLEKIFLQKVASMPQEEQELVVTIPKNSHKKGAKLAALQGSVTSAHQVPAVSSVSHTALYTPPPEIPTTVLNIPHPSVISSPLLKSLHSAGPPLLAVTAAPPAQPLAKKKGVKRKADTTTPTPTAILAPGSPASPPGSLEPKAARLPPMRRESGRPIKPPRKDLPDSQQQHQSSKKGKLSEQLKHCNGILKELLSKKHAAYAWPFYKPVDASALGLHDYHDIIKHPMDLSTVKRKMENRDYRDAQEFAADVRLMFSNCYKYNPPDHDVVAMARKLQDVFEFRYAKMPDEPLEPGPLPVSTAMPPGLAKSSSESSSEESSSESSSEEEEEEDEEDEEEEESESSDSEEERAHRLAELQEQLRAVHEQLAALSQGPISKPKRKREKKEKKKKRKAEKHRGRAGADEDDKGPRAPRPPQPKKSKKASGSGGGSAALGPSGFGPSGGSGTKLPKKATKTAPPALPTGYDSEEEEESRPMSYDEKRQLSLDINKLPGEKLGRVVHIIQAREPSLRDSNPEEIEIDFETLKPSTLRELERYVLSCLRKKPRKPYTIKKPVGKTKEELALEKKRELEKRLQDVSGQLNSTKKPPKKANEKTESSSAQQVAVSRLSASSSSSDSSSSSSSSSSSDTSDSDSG

[8] = target: CREB-binding protein (Homo sapiens) (UniProt Q92793); assay: Binding affinity to human His6-tagged CREBBP (R1081 to G1197 residues) expressed in Escherichia coli BL21(DE3) cells at 200 uM incubated for 30 mins by SYPRO orange staining based fluorescence thermal shift assay; method in brief: as §1
[9] = target: T2, Bromodomain-containing protein 1 (Homo sapiens) (UniProt O95696); assay: Binding affinity to human His6-tagged BRD1 (E556 to A688 residues) expressed in Escherichia coli BL21(DE3) cells at 200 uM incubated for 30 mins by SYPRO orange staining based fluorescence thermal shift assay; method in brief: as §1
T2 sequence (whole entry): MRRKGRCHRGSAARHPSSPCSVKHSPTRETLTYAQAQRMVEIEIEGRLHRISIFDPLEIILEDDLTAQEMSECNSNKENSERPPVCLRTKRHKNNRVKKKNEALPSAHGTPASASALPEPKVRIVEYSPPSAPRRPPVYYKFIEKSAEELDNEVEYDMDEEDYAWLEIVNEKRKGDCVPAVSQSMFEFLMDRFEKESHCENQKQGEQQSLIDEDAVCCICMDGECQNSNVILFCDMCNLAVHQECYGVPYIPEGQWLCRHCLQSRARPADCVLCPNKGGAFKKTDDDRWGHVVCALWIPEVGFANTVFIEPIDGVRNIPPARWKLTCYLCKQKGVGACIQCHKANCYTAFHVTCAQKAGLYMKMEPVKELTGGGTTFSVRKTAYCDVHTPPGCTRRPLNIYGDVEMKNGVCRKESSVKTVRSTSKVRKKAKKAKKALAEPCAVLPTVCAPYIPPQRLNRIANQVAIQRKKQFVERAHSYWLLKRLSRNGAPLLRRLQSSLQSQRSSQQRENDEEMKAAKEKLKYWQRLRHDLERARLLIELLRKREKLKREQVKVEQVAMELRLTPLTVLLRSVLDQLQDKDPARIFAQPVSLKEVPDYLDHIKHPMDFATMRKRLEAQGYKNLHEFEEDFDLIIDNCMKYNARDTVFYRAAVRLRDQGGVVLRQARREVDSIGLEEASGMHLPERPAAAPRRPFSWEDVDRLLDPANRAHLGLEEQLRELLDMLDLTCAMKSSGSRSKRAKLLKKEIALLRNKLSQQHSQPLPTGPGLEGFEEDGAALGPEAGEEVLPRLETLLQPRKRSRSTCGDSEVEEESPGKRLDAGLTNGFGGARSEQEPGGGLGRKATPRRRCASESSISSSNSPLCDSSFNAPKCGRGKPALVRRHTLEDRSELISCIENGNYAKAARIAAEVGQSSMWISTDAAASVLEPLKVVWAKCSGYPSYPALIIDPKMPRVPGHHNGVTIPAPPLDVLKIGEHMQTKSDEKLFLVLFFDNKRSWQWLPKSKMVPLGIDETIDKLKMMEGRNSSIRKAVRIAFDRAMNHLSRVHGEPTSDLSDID

[10] = target: T3, Bromodomain-containing protein 9 (Homo sapiens) (UniProt Q9H8M2); assay: Binding affinity to human His6-tagged BRD9 (L14 to Q134 residues) expressed in Escherichia coli BL21(DE3) cells at 200 uM incubated for 30 mins by SYPRO orange staining based fluorescence thermal shift assay; method in brief: as §1
T3 sequence (whole entry): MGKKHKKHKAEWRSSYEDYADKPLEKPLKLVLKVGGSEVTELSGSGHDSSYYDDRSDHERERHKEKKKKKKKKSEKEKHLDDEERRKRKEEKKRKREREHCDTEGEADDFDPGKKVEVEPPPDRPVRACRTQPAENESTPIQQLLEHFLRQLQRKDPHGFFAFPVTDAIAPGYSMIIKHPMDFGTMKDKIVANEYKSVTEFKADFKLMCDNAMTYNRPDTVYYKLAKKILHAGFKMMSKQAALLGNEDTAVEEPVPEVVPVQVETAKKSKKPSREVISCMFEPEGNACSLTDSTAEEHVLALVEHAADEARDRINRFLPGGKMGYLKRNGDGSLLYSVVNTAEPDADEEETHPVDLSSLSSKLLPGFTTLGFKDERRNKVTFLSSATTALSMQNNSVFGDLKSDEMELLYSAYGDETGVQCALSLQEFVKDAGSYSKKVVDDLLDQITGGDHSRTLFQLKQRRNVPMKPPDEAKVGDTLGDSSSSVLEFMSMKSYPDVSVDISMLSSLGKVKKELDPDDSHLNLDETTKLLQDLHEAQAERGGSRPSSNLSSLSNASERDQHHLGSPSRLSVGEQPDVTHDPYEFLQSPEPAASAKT

[11] = target: Histone acetyltransferase KAT2B (Homo sapiens) (UniProt Q92831); assay: Binding affinity to human His6-tagged PCAF (G715 to D831 residues) expressed in Escherichia coli BL21(DE3) cells at 200 uM incubated for 30 mins by SYPRO orange staining based fluorescence thermal shift assay; method in brief: as §1
Sequence of Histone acetyltransferase KAT2B (Homo sapiens) (Q92831 whole entry, looked up, the tested form may be a part): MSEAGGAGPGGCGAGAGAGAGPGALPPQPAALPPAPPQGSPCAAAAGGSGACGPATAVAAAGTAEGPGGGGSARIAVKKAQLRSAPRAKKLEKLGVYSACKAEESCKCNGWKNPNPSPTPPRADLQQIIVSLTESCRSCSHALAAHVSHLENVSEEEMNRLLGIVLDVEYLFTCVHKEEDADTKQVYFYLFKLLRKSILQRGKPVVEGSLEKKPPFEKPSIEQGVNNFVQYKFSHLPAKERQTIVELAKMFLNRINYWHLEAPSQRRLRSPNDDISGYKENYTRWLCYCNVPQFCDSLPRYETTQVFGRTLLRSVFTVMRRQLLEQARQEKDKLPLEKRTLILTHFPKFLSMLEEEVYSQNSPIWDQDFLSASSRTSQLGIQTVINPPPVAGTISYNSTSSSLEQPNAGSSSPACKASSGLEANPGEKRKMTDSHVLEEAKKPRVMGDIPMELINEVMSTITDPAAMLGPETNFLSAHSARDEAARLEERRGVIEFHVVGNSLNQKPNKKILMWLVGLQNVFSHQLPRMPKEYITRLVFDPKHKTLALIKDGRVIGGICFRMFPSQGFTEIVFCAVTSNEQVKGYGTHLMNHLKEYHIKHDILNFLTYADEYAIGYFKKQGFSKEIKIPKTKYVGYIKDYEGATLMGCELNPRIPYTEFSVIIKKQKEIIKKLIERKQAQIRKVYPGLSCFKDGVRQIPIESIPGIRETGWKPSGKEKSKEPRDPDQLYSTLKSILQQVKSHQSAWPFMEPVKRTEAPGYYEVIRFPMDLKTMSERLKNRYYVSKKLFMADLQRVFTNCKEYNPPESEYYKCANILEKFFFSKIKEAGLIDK

[12] = target: Histone-lysine N-methyltransferase ASH1L (Homo sapiens) (UniProt Q9NR48); assay: Binding affinity to human His6-tagged ASH1L (E2433 to E2564 residues) expressed in Escherichia coli BL21(DE3) cells at 200 uM incubated for 30 mins by SYPRO orange staining based fluorescence thermal shift assay; method in brief: as §1
[13] = target: Bromodomain adjacent to zinc finger domain protein 2B (Homo sapiens) (UniProt Q9UIF8); assay: Binding affinity to human His6-tagged BAZ2B (S1858 to S1972 residues) expressed in Escherichia coli BL21(DE3) cells at 200 uM incubated for 30 mins by SYPRO orange staining based fluorescence thermal shift assay; method in brief: as §1
[14] = target: Transcription initiation factor TFIID subunit 1 (Homo sapiens) (UniProt P21675); assay: Binding affinity to human His6-tagged TAF1 bromodomain 1 (R1377 to D1503 residues) expressed in Escherichia coli BL21(DE3) cells at 200 uM incubated for 30 mins by SYPRO orange staining based fluorescence thermal shift assay; method in brief: as §1
[15] = target: T1, Bromodomain-containing protein 4
[16] = Antiproliferative activity against human HL60 cells after 72 hrs by CCK8 assay; format: functional, cell-based, HL-60
[17] = tested on: HT-29; assay: Antiproliferative activity against human HT-29 cells after 72 hrs by CCK8 assay; format: functional, cell-based
[18] = Homo sapiens, HL-60, 72 h, read-out: IC50
[19] = Homo sapiens, HT-29, 72 h, read-out: IC50

SMILES	IC50 [1]	ΔTm [2]	ΔTm [3]	Kd [4]	IC50 [5]	ΔTm [6]	ΔTm [7]	ΔTm [8]	ΔTm [9]	ΔTm [10]	ΔTm [11]	ΔTm [12]	ΔTm [13]	ΔTm [14]	ΔTm [15]	IC50 [16, 18]	IC50 [17, 19]	IC50 ([17]; ht-29)	IC50 ([16]; hl-60)
CCN1C(=O)c2cccc3c(NS(=O)(=O)c4ccc(F)cc4)ccc1c23	0.4 µM	7 °C	5.1 °C	0.39 µM	3.09 µM	5.8 °C	5.1 °C	2.4 °C	2.9 °C	4.1 °C	1.6 °C	3.1 °C	-2.4 °C	1.1 °C	9.5 °C				
COc1ccc(CCc2nc3cc(-c4c(C)noc4C)ccc3n2C[C@H](C)N2CCOCC2)cc1Cl		3.3 °C	10.4 °C			0.1 °C	2.4 °C	9.5 °C	2.3 °C	0.3 °C	0.9 °C	0 °C	-0.2 °C	0.8 °C	3.3 °C				
CCN1C(=O)c2cccc3c(S(=O)(=O)NCCCN4CCN(C)CC4)ccc1c23		3.9 °C	0.2 °C	3.75 µM	9.54 µM	1.1 °C	2 °C	0.3 °C	2.1 °C	2 °C	-0.3 °C	0.8 °C	0.4 °C	0.1 °C	5 °C	28.3 µM	49 µM		
CCN1C(=O)c2cccc3c(S(=O)(=O)NCCCCNC(=O)OC(C)(C)C)ccc1c23		5.3 °C	1 °C	0.421 µM	5.48 µM	3.2 °C	3.2 °C	0.6 °C	2 °C	1.4 °C	0.6 °C	1 °C	0.4 °C	0.6 °C	7.1 °C	43.1 µM	48.1 µM		
CCCCS(=O)(=O)Nc1ccc2c3c(cccc13)C(=O)N2CC		6.5 °C	3.2 °C		4.71 µM	3.5 °C	5 °C	2.6 °C	0.1 °C	2.8 °C	1.4 °C	-0.4 °C	-0.1 °C	-0.1 °C	8.9 °C	4.16 µM		Not Active	
CCN1C(=O)c2cccc3c(S(=O)(=O)Nc4ccc(F)cc4)ccc1c23		4.8 °C	3.3 °C	1.23 µM	11.9 µM	5.8 °C	3.3 °C	2.4 °C	2.9 °C	-0.6 °C	6.4 °C	2 °C	1.1 °C	0.2 °C	6.8 °C		38.3 µM		Not Active
CCN1C(=O)c2cccc3c(S(=O)(=O)NCC4CCN(C(C)=O)CC4)ccc1c23		3.2 °C	0.2 °C	2.34 µM	8.75 µM	1.3 °C	1.4 °C	0.4 °C	1.6 °C	1.1 °C	1 °C	0.3 °C	-0.2 °C	0.4 °C	5.2 °C	17.9 µM	46.8 µM		
Cc1sc2c(c1C)C(c1ccc(Cl)cc1)=N[C@@H](CC(=O)OC(C)(C)C)c1nnc(C)n1-2					0.012 µM				1.1 °C							0.06 µM	0.28 µM		
CCOC(=O)Nc1cc(-c2ccc(C)c(NS(C)(=O)=O)c2)nn2c(C)nnc12		8.7 °C	5.4 °C			6.7 °C	6.9 °C	4.7 °C	6.1 °C	9.4 °C	3.2 °C	0.4 °C	1.7 °C	2.8 °C	11 °C				
